Assay results taken from ChEMBL document CHEMBL2034918, “Synthesis and cytotoxic activity of new acridine-thiazolidine derivatives” (Bioorg Med Chem, 2012).
Calls of active or inactive are those of the source. No cut-off for these calls is given here.

Columns and labels:
[1] = tested on: Nucleic Acid; assay: Binding affinity to calf thymus dsDNA in biosensor assessed as oxidation of exposed bases at 10^-4 M by differential pulse voltametry; type: nucleic-acid assay; settings: Bos taurus
Procedure, shortened: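 Glassy carbon electrode polished with alumina, then pretreated by five cyclic scans 0 to +1.4 V in acetate buffer pH 4.5. Electrode coated with a dsDNA gel layer, then 20 µL of 10⁻⁴ M ethanolic compound added with drying. DPV in acetate buffer from 0 to 1.4 V: pulse amplitude 50 mV, pulse width 70 ms, step 2 mV, scan rate 5 mV/s, 25 °C. An untreated dsDNA electrode served as blank.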

[2] = tested on: OVCAR-8; assay: Antiproliferative activity against human OVCAR8 cells after 72 hrs by MTT assay; type: functional, cell-based; settings: OVCAR-8, 72 h
Procedure, shortened: (§1)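 Cancer lines kept in RPMI-1640 with 10% foetal bovine serum, 2 mM glutamine, penicillin/streptomycin, 37 °C, 5% CO₂. Seeded at 0.7 × 10⁵ cells/well (adherent) or 0.3 × 10⁶ cells/mL (suspension). After 24 h, compounds in DMSO added at 0.048–25 µg/mL for 72 h. Medium then replaced with 0.5 mg/mL MTT for 3 h. Formazan dissolved in DMSO, absorbance read at 595 nm.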

[3] = Haemolysis in mouse erythrocytes at 200 ug/mL after 30 mins by spectrophotometry; type: ADME, cell-based; settings: erythrocyte, 0.5 h
Procedure, shortened: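 Mouse erythrocytes used as a 2% suspension in 0.85% NaCl with 10 mM CaCl₂. Compounds tested across 1.5–200 µg/mL with 1% Triton X-100 as positive control. Incubated 30 min at room temperature, then centrifuged. Released haemoglobin in the supernatant measured at 540 nm.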

[4] = tested on: CCRF-CEM; assay: Antiproliferative activity against human CEM cells after 72 hrs by MTT assay; type: functional, cell-based; procedure, shortened: as §1
[5] = tested on: SW-620; assay: Antiproliferative activity against human SW620 cells after 72 hrs by MTT assay; type: functional, cell-based; settings: SW-620, 72 h; procedure, shortened: as §1
[6] = tested on: HL-60; assay: Antiproliferative activity against human HL60 cells after 72 hrs by MTT assay; type: functional, cell-based; settings: HL-60, 72 h; procedure, shortened: as §1
[7] = tested on: MDA-MB-435; assay: Antiproliferative activity against human MDA-MB-435 cells after 72 hrs by MTT assay; type: functional, cell-based; settings: MDA-MB-435, 72 h; procedure, shortened: as §1
[8] = tested on: PBMC; assay: Cytotoxicity against human PBMC after 72 hrs by alamar blue assay; type: cell-based
Procedure, shortened: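 PBMC isolated from heparinised blood of healthy non-smoking donors by Ficoll-Hypaque density gradient. Cultured in RPMI-1640 with 20% FBS, glutamine, antibiotics and 2% phytohaemagglutinin at 37 °C, 5% CO₂. Plated at 3 × 10⁵ cells/mL; compounds in DMSO added at 0.048–25 µg/mL after 24 h, 72 h exposure. Alamar blue (resazurin) added 24 h before the end; absorbance read at 570 and 595 nm. IC50 by nonlinear regression.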

[9] = tested on: MX1; assay: Antiproliferative activity against human MX1 cells after 72 hrs by MTT assay; type: functional, cell-based; settings: MX1, 72 h; procedure, shortened: as §1
[10] = tested on: HCT-8; assay: Antiproliferative activity against human HCT8 cells after 72 hrs by MTT assay; type: functional, cell-based; settings: HCT-8, 72 h; procedure, shortened: as §1
[11] = tested on: HCT-15; assay: Antiproliferative activity against human HCT15 cells after 72 hrs by MTT assay; type: functional, cell-based; settings: HCT-15, 72 h; procedure, shortened: as §1
[12] = tested on: MDA-MB-231; assay: Antiproliferative activity against human MDA-MB-231 cells after 72 hrs by MTT assay; type: functional, cell-based; settings: MDA-MB-231, 72 h; procedure, shortened: as §1
[13] = tested on: UACC-62; assay: Antiproliferative activity against human UACC62 cells after 72 hrs by MTT assay; type: functional, cell-based; settings: UACC-62, 72 h; procedure, shortened: as §1
[14] = tested on: Nucleic Acid; assay: Binding affinity to calf thymus ssDNA in solution assessed as oxidation of exposed bases at 10^-4 M by differential pulse voltametry; type: nucleic-acid assay; settings: Bos taurus
Procedure, shortened: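 ssDNA made by dissolving dsDNA (3.0 mg/mL) in 1 M HCl with heating for 1 h. Compound was incorporated into a carbon paste electrode; blank paste contained ethanol only. DPV at pH 4.5 in ssDNA solution (1.0 × 10⁻⁴ M): equilibration 5 s, step 2 mV, pulse amplitude 50 mV, scan rate 5 mV/s.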

[15] = tested on: DU-145; assay: Antiproliferative activity against human DU145 cells after 72 hrs by MTT assay; type: functional, cell-based; settings: DU-145, 72 h; procedure, shortened: as §1
[16] = tested on: PC-3; assay: Antiproliferative activity against human PC3 cells after 72 hrs by MTT assay; type: functional, cell-based; settings: PC-3, 72 h; procedure, shortened: as §1
[17] = tested on: V79; assay: Selectivity ratio of IC50 for chinese hamster V79 cells to IC50 for human SF295 cells
[18] = tested on: K562; assay: Antiproliferative activity against human K562 cells after 72 hrs by MTT assay; type: functional, cell-based; settings: K562, 72 h; procedure, shortened: as §1
[19] = tested on: SF-295; assay: Antiproliferative activity against human SF295 cells after 72 hrs by MTT assay; type: functional, cell-based; settings: SF-295, 72 h; procedure, shortened: as §1
[20] = tested on: COLO 205; assay: Antiproliferative activity against human COLO205 cells after 72 hrs by MTT assay; type: functional, cell-based; settings: COLO 205, 72 h; procedure, shortened: as §1
[21] = tested on: V79; assay: Cytotoxicity against chinese hamster V79 cells after 72 hrs by MTT assay; type: cell-based; settings: Cricetulus griseus, V79, 72 h
Procedure, shortened: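 V79 Chinese hamster lung fibroblasts grown in MEM with Earle's salts, 10% foetal bovine serum, 2 mM glutamine, penicillin/streptomycin, 37 °C, 5% CO₂. Seeded at 0.7 × 10⁵ cells/well. Compounds in DMSO added at 0.048–25 µg/mL after 24 h and left 72 h. MTT 0.5 mg/mL for 3 h, formazan in DMSO read at 595 nm. IC50 by nonlinear regression, two experiments in duplicate.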

[22] = tested on: Hs-578T; assay: Antiproliferative activity against human Hs578T cells after 72 hrs by MTT assay; type: functional, cell-based; procedure, shortened: as §1

O=C1S/C(=C\c2c3ccccc3nc3ccccc23)C(=O)N1Cc1ccc(Cl)cc1
Activity [1]: Active
IC50 [2]: 5.7 µM
Activity [3]: Non-toxic
IC50 [4]: > 58 µM
IC50 [5]: 20.1 µM
IC50 [6]: > 58 µM
IC50 [7]: 22.2 µM
IC50 [8]: > 58 µM
IC50 [9]: > 58 µM
IC50 [10]: 8.3 µM
IC50 [11]: 21.5 µM
IC50 [12]: > 58 µM
IC50 [13]: 29 µM
Activity [14]: Active
IC50 [15]: 9.5 µM
IC50 [16]: 13 µM
Ratio IC50 [17]: 3.1
IC50 [18]: > 58 µM
IC50 [19]: 5.8 µM
IC50 [20]: 6.3 µM
IC50 [21]: 17.9 µM
IC50 [22]: > 58 µM

CCOC(=O)/C(C#N)=C/c1c2ccccc2nc2ccccc12
Activity [1]: Active
IC50 [2]: 23.3 µM
Activity [3]: Non-toxic
IC50 [6]: 4.07 µM
Activity [14]: Active
IC50 [19]: 54.7 µM

O=C1SC(=Cc2c3ccccc3nc3ccccc23)C(=O)N1Cc1ccc(F)cc1 (mixture of isomers)
Activity [1]: Active
IC50 [2]: 9.3 µM
Activity [3]: Non-toxic
IC50 [4]: > 60.3 µM
IC50 [5]: 31.3 µM
IC50 [6]: > 60.3 µM
IC50 [7]: 14.1 µM
IC50 [8]: > 60.3 µM
IC50 [10]: 5.6 µM
IC50 [11]: 58 µM
IC50 [13]: 9.5 µM
Activity [14]: Active
IC50 [16]: 27.1 µM
Ratio IC50 [17]: 5.9
IC50 [18]: > 60.3 µM
IC50 [19]: 5.6 µM
IC50 [20]: 23 µM
IC50 [21]: 32.7 µM

COc1cc(NS(C)(=O)=O)ccc1Nc1c2ccccc2nc2ccccc12 [AMSACRINE]
IC50 [2]: 1.4 µM
IC50 [5]: 0.3 µM
IC50 [6]: 0.08 µM
IC50 [8]: 21.7 µM
IC50 [10]: 0.3 µM
IC50 [11]: 0.3 µM
IC50 [15]: 0.3 µM
IC50 [16]: 3.3 µM
IC50 [19]: 0.5 µM
IC50 [20]: 1.1 µM
IC50 [21]: 5.8 µM
